# From ChEMBL document CHEMBL3259541, “Synthesis and biological evaluation of antimetastatic agents predicated upon dihydromotuporamine C and its carbocyclic derivatives” (J Med Chem, 2014)
# Active and inactive are the calls of the source. No cut-off for these calls is given here.
# Columns and labels:
# [1] = system: L3.6pl; assay: Effect on intracellular ceramide population in human L3.6PL cells assessed as sphingomyelin N22:1 level measured per mg of protein at 0.6 uM after 48 hrs incubation by mass spectrometry analysis (reference value: 0.23 +/- 0.07 nmol); assay type: functional
# [2] = system: L3.6pl; assay: Effect on intracellular ceramide population in human L3.6PL cells assessed as sphingomyelin N16:0 level measured as contribution to total ceramide population at 0.6 uM after 48 hrs incubation by mass spectrometry analysis (reference value: 37.3%); assay type: functional
# [3] = system: L3.6pl; assay: Effect on intracellular ceramide population in human L3.6PL cells assessed as sphingomyelin N20:0 level measured per mg of protein at 0.6 uM after 48 hrs incubation by mass spectrometry analysis (reference value: 0.09 +/- 0.03 nmol); assay type: functional
# [4] = system: Mus musculus; assay: Toxicity in immune-compromised mouse assessed as adverse event at 2.66 mg/kg,ip 5 days per week for 2 weeks; assay type: organism-based; design: dose 2.66 mg/kg; conditions: in vivo
# [5] = system: L3.6pl; assay: Effect on intracellular ceramide population in human L3.6PL cells assessed as ceramide N16:0 to N22:1 ratio measured at 0.6 uM after 48 hrs incubation by mass spectrometry analysis (reference value: 5.8 no_unit)
# [6] = system: L3.6pl; assay: Antimetastatic activity against human L3.6PL cells injected into pancreas of immune-compromised mouse assessed as liver micrometastasis at 2.66 mg/kg,ip 5 days per week for 2 weeks after 7 days of tumor cells inoculation by Hematoxylin and eosin staining
# [7] = system: polyamine transporter; assay: Selectivity ratio of IC50 for polyamine transporter deficient CHO-MG cells to IC50 for CHO cells by MTS assay; assay type: ADME, cell-based, Cricetulus griseus; conditions: chinese hamster, polyamine transporter deficient CHO-MG cells and CHO cells; read-out: Ratio IC50
# Outline: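 CHO and polyamine-transport-deficient CHO-MG* cells pretreated 24 h with 1 mM aminoguanidine, then exposed to compound for 48 h at 37 °C. Triplicate. IC50 taken as 50% growth inhibition. PTS selectivity expressed as the CHO-MG*/CHO IC50 ratio.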
# [8] = system: L3.6pl; assay: Antimetastatic activity against human L3.6PL cells injected into pancreas of immune-compromised mouse assessed as liver micrometastasis at 2.66 mg/kg,ip 5 days per week for 2 weeks after 7 days of tumor cells inoculation by human Ki67 immunohistochemical staining
# [9] = system: L3.6pl; assay: Antimigratory activity against human L3.6PL cells assessed as cell migration inhibition after 48 hrs incubation by wound healing assay in presence of 250 uM aminoguanidine treated 24 hrs prior compound addition; assay type: functional, cell-based
# [10] = system: L3.6pl; assay: Antimetastatic activity against human L3.6PL cells injected into pancreas of immune-compromised mouse assessed as liver micrometastasis at 2.66 mg/kg,ip 5 days per week for 2 weeks after 7 days of tumor cells inoculation by microscopically; assay type: functional, organism-based; design: dose 2.66 mg/kg
# Outline: (§1)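 Nu/nu mice engrafted with human L3.6pl pancreatic tumor cells; vehicle or compound given ip 5 days/week for 2 weeks (10 injections; 2.50 mg/kg for one agent, 2.66 mg/kg equimolar for the other), n=7 per group. Livers collected at termination; micrometastasis incidence and size scored macroscopically and on sections by H&E, human Ki67 and human cytokeratin-18 immunohistochemistry.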
# [11] = system: L3.6pl; assay: Antimetastatic activity against human L3.6PL cells injected into pancreas of immune-compromised mouse assessed as liver micrometastasis at 2.5 mg/kg,ip 5 days per week for 2 weeks after 7 days of tumor cells inoculation by microscopically; assay type: functional, organism-based; design: dose 2.5 mg/kg; outline: as §1
# [12] = system: L3.6pl; assay: Effect on intracellular ceramide population in human L3.6PL cells assessed as ceramide N22:1 level measured as contribution to total ceramide population at 0.6 uM after 48 hrs incubation by mass spectrometry analysis relative to untreated control
# [13] = system: L3.6pl; assay: Antimetastatic activity against human L3.6PL cells injected into pancreas of immune-compromised mouse assessed as liver micrometastasis at 2.5 mg/kg,ip 5 days per week for 2 weeks after 7 days of tumor cells inoculation by Hematoxylin and eosin staining
# [14] = Toxicity in immune-compromised mouse compound treated ip 5 days per week for 2 weeks; assay type: organism-based; conditions: in vivo
# [15] = system: Mus musculus; assay: Toxicity in immune-compromised mouse assessed as adverse event at 2.5 mg/kg,ip 5 days per week for 2 weeks; assay type: organism-based; design: dose 2.5 mg/kg; conditions: in vivo
# [16] = system: L3.6pl; assay: Antimetastatic activity against human L3.6PL cells injected into pancreas of immune-compromised mouse assessed as liver micrometastasis at 2.5 mg/kg,ip 5 days per week for 2 weeks after 7 days of tumor cells inoculation by human Ki67 immunohistochemical staining
Compound,Activity [1] [nmol],Activity [2] [%],Activity [3] [nmol],Activity [4],Ratio [5],Activity [6],selectivity ratio [7],Activity [8],inhibition [9],Activity [10],Activity [11],fold change (FC) [12],Activity [13],MTD at 2 weeks [14] [mg/kg],Activity [15],Activity [16]
Cl.NCCCNCCCNCC1CCCCCCCCCCCCCC1,0.3,38.4,0.15,Non-toxic,8.4,Active,1,Active,Dose-dependent effect,Active,,,,,,
Cl.NCCCNCCCN1CCCCCCCCCCCCCC1,0.26,20.3,0.14,,1.1,,1,,,,inactive,2.8,inactive,2.5,Non-toxic,inactive
